Results taken from PMC7709506 (ESMO Open, 2020).

Experiment: Safety and tolerability
Type: in vivo, human
Method in brief: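 Open-label multicentre phase I/IIa trial in adults with advanced or metastatic solid tumours. Part 1 used 3+3 oral capsule escalation at 50–800 mg/day to define DLT and MTD. Part 2 gave tablets. Treatment continued until progression, intolerable AE or study end, with dose decisions by a safety monitoring board. AEs of special interest were monitored. The safety population was all dosed patients, summarised by dose level.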

With `Cn1cc(-c2ccc3c(c2)ncn3-c2cc(NS(=O)(=O)C3CC3)cc(-c3ccc(F)cc3F)c2)cn1` [ODM-203] the Decreased appetite (tablet 200 mg (n=3)) was 1 (33.3) n (%), the Diarrhoea (tablet 200 mg (n=3)) was 0 n (%) and the Dry mouth (tablet 200 mg (n=3)) was 1 (33.3) n (%). The Dry skin (tablet 200 mg (n=3)) was 0 n (%), the Dysgeusia (tablet 200 mg (n=3)) was 1 (33.3) n (%) and the Epistaxis (tablet 200 mg (n=3)) was 0 n (%). The Fatigue (tablet 200 mg (n=3)) was 1 (33.3) n (%), the Hyperbilirubinaemia (tablet 200 mg (n=3)) was 0 n (%) and the Hyperphosphataemia (tablet 200 mg (n=3)) was 0 n (%). The Hypertension (tablet 200 mg (n=3)) was 1 (33.3) n (%), the Jaundice (tablet 200 mg (n=3)) was 0 n (%) and the Mucosal inflammation (tablet 200 mg (n=3)) was 0 n (%). For the same compound, the Myalgia (tablet 200 mg (n=3)) was 1 (33.3) n (%), the Nasal dryness (tablet 200 mg (n=3)) was 0 n (%) and the Nausea (tablet 200 mg (n=3)) was 0 n (%). The Onycholysis (tablet 200 mg (n=3)) was 0 n (%), the Palmar-plantar eryrthodysaestesia (tablet 200 mg (n=3)) was 0 n (%) and the “Related AE” value (tablet 200 mg (n=3)) was 3 (100) n (%). For the same compound, the “Related SAEs” value (tablet 200 mg (n=3)) was 0 n (%), the Stomatitis (tablet 200 mg (n=3)) was 1 (33.3) n (%) and the Vomiting (tablet 200 mg (n=3)) was 0 n (%). For the same compound, the Weight decreased (tablet 200 mg (n=3)) was 0 n (%), the “AE leading to death” value (tablet 300 mg (n=3)) was 0 n (%) and the “AE leading to discontinuation” value (tablet 300 mg (n=3)) was 0 n (%). The “AE leading to dose reduction” value (tablet 300 mg (n=3)) was 1 (33.3) n (%), the “AE leading to treatment interruption” value (tablet 300 mg (n=3)) was 1 (33.3) n (%) and the Alopecia (tablet 300 mg (n=3)) was 1 (33.3) n (%). For the same compound, the “Any AE” value (tablet 300 mg (n=3)) was 3 (100) n (%), the Arthralgia (tablet 300 mg (n=3)) was 2 (66.7) n (%) and the Asthenia (tablet 300 mg (n=3)) was 3 (100) n (%). The Blood bilirubin increased (tablet 300 mg (n=3)) was 0 n (%), the Conjugated bilirubin increased (tablet 300 mg (n=3)) was 1 (33.3) n (%) and the Decreased appetite (tablet 300 mg (n=3)) was 2 (66.7) n (%). The Diarrhoea (tablet 300 mg (n=3)) was 1 (33.3) n (%), the Dry mouth (tablet 300 mg (n=3)) was 1 (33.3) n (%) and the Dry skin (tablet 300 mg (n=3)) was 1 (33.3) n (%). The Dysgeusia (tablet 300 mg (n=3)) was 1 (33.3) n (%), the Epistaxis (tablet 300 mg (n=3)) was 1 (33.3) n (%) and the Fatigue (tablet 300 mg (n=3)) was 0 n (%). The Hyperbilirubinaemia (tablet 300 mg (n=3)) was 1 (33.3) n (%), the Hyperphosphataemia (tablet 300 mg (n=3)) was 1 (33.3) n (%) and the Hypertension (tablet 300 mg (n=3)) was 0 n (%). For the same compound, the Jaundice (tablet 300 mg (n=3)) was 1 (33.3) n (%), the Mucosal inflammation (tablet 300 mg (n=3)) was 1 (33.3) n (%) and the Myalgia (tablet 300 mg (n=3)) was 0 n (%). For the same compound, the Nasal dryness (tablet 300 mg (n=3)) was 1 (33.3) n (%), the Nausea (tablet 300 mg (n=3)) was 0 n (%) and the Onycholysis (tablet 300 mg (n=3)) was 0 n (%). For the same compound, the Palmar-plantar eryrthodysaestesia (tablet 300 mg (n=3)) was 1 (33.3) n (%), the “Related AE” value (tablet 300 mg (n=3)) was 3 (100) n (%) and the “Related SAEs” value (tablet 300 mg (n=3)) was 1 (33.3) n (%). The Stomatitis (tablet 300 mg (n=3)) was 0 n (%), the Vomiting (tablet 300 mg (n=3)) was 1 (33.3) n (%) and the Weight decreased (tablet 300 mg (n=3)) was 2 (66.7) n (%). For the same compound, the “AE leading to death” value (tablet 400 mg (n=30)) was 5 (16.7) n (%), the “AE leading to discontinuation” value (tablet 400 mg (n=30)) was 9 (30.0) n (%) and the “AE leading to dose reduction” value (tablet 400 mg (n=30)) was 6 (20.0) n (%). For the same compound, the “AE leading to treatment interruption” value (tablet 400 mg (n=30)) was 28 (93.3) n (%), the Alopecia (tablet 400 mg (n=30)) was 10 (33.3) n (%) and the “Any AE” value (tablet 400 mg (n=30)) was 30 (100) n (%). The Arthralgia (tablet 400 mg (n=30)) was 9 (30.0) n (%), the Asthenia (tablet 400 mg (n=30)) was 10 (33.3) n (%) and the Blood bilirubin increased (tablet 400 mg (n=30)) was 15 (50.0) n (%). The Conjugated bilirubin increased (tablet 400 mg (n=30)) was 7 (23.3) n (%), the Decreased appetite (tablet 400 mg (n=30)) was 11 (36.7) n (%) and the Diarrhoea (tablet 400 mg (n=30)) was 19 (63.3) n (%). The Dry mouth (tablet 400 mg (n=30)) was 12 (40.0) n (%), the Dry skin (tablet 400 mg (n=30)) was 7 (23.3 n (%) and the Dysgeusia (tablet 400 mg (n=30)) was 10 (33.3) n (%). The Epistaxis (tablet 400 mg (n=30)) was 14 (46.7) n (%), the Fatigue (tablet 400 mg (n=30)) was 9 (30.0) n (%) and the Hyperbilirubinaemia (tablet 400 mg (n=30)) was 11 (36.7) n (%). For the same compound, the Hyperphosphataemia (tablet 400 mg (n=30)) was 8 (26.7) n (%), the Hypertension (tablet 400 mg (n=30)) was 8 (26.7) n (%) and the Jaundice (tablet 400 mg (n=30)) was 11 (36.7) n (%). For the same compound, the Mucosal inflammation (tablet 400 mg (n=30)) was 7 (23.3) n (%), the Myalgia (tablet 400 mg (n=30)) was 3 (10.0) n (%) and the Nasal dryness (tablet 400 mg (n=30)) was 6 (20.0) n (%). For the same compound, the Nausea (tablet 400 mg (n=30)) was 7 (23.3) n (%), the Onycholysis (tablet 400 mg (n=30)) was 3 (10.0) n (%) and the Palmar-plantar eryrthodysaestesia (tablet 400 mg (n=30)) was 15 (50.0) n (%). For the same compound, the “Related AE” value (tablet 400 mg (n=30)) was 29 (96.7) n (%), the “Related SAEs” value (tablet 400 mg (n=30)) was 4 (13.3) n (%) and the Stomatitis (tablet 400 mg (n=30)) was 17 (56.7) n (%). The Vomiting (tablet 400 mg (n=30)) was 5 (16.7) n (%) and the Weight decreased (tablet 400 mg (n=30)) was 5 (16.7) n (%).
